Bioassay records as filed in PubChem.
The list is not random: actives were taken first. Their share in the collection is about 2.3%.
OXTR potentiate – potentiators of human oxytocin receptor. P30559. CHO-OTR cells, Fluo-8 calcium fluorescence, potentiator mode; 0% = oxytocin EC15, 100% = EC100. activation, % at 3 µM. hit rate 0.061% among 320,000;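 active means activation above that plate's cutoff, the mean activation of tested compounds plus 3 SD, cut at about 6.6% in these data, passing the limit was not always enough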;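 further: 100% uses oxytocin at 75 nM as the full agonist control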
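Measured by – Fluo-8 calcium dye fluorescence · Test system – human OTR in CHO cells · Dosing – one concentration, 3.0 µM compound · Controls – EC15 oxytocin alone as 0%, 75 nM oxytocin as 100% · Evaluation – normalized max/min fluorescence ratio, % activation · Timing – 6 min pre-incubation, 100 s read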
OXTR ag – agonists of human oxytocin receptor. P30559. CHO-OTR cells, Fluo-8 calcium fluorescence; normalized: DMSO 0%, oxytocin 100%. activation, % at 3 µM. hit rate 0.32% among 320,000;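 active means activation above the mean of all tested compounds plus 3 SD, cutoff set per screening run, cut at about 20% in these data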;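 further: peak over basal fluorescence ratio from a 100 s FLIPR kinetic read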
TAAR1 antagonist – human TAAR1 antagonism; Q96RJ0; CHO RD-HGA16 TAAR1, Fluo-8 calcium fluorescence, antagonist; inhibition, % at 3 µM; hit rate 1.5% among 360,000; AID 624466;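 active means inhibition above a per-plate cutoff, the mean inhibition of test compounds on that plate plus 3 SD, cut at about 49% in these data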;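 further: 0% = DMSO plus EC80 beta-PEA response and 100% = DMSO alone without agonist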
Target sequence (Q96RJ0 whole entry, looked up): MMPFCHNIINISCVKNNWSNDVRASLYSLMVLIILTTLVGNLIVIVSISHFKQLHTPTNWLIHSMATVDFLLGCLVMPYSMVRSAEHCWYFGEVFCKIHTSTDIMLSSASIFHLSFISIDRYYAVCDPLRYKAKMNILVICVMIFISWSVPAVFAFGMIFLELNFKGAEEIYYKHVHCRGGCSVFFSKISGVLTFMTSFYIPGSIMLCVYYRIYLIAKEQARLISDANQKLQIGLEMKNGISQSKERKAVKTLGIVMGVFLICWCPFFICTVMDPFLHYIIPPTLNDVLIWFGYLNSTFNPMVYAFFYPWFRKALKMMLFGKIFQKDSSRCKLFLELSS
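Test system – hTAAR1-expressing CHO RD-HGA16 cells, Gα16-coupled · Also added – β-PEA at EC80 concentration, post-compound challenge · Compound – 3 µM, single point · Incubation – dye loading 75 min at 37 °C, then 30 min room temperature · Measured by – Fluo-8 intracellular calcium dye fluorescence, real-time kinetic reads · Benchmarks – vehicle and agonist controls · Replicates – singlicate, one well per test compound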
TAAR1 ag – human TAAR1 agonism; Q96RJ0; CHO RD-HGA16 TAAR1, Fluo-8 calcium fluorescence; vehicle wells 0%, saturating PEA agonist 100%; activation, % at 3 µM; hit rate 0.99% among 360,000;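 active means activation above the mean activation of all test compounds in the run plus 3 SD, cut at about 38% in these data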
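Benchmarks: low control DMSO, high control PEA (EC100); System: CHO RD-HGA16 cells carrying human TAAR1 plus Gα16; Detection: Fluo-8 fluorescence, 5 s baseline then 140 s kinetic read; Schedule: 17-24 h plating, Fluo-8 75 min 37 °C, 30 min RT; Read-out basis: % activation from peak over basal fluorescence ratio, DMSO-to-PEA scaled.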
V1aR counter – V1a receptor agonism, counter-screen for OXTR agonists; P37288; CHO-V1R cells, Fluo-8 calcium fluorescence, agonist mode; 0% DMSO, 100% 3 nM vasopressin; activation, % at 3 µM; hit rate 0.25% among 320,000; AID 2797;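 active means activation above the mean activation of all tested compounds plus 3 SD, per screening run, cut at about 20% in these data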;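 further: signal is peak over basal fluorescence ratio across a 100 second FLIPR read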
TAAR1 ag conf – human TAAR1 agonism, confirmed; CHO RD-HGA16 TAAR1, Fluo-8 calcium fluorescence; scaled: DMSO 0%, maximal phenethylamine 100%; hit rate 82% among 2,400; activation, % at 3 µM; AID 651783; shares compounds with TAAR1 ag;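 active means activation above a cutoff set at the run's mean compound activation plus 3 SD, cut at about 39% in these data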
Ga16 ag counter – nonselective agonist in parental cells, TAAR1 agonist counter-screen; shares compounds with TAAR1 ag; CHO-Ga16 parental, Fluo-8 calcium fluorescence; normalized to maximal ATP response, DMSO zero; activation, % at 3 µM; hit rate 50% among 2,400;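 active means activation above the run cutoff, the mean activation over all tested wells plus 3 SD, cut at about 12% in these data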;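 further: 0% = DMSO wells and 100% = maximal ATP response on the peak over basal ratio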
TAAR1 desensitize – human TAAR1 agonist that also desensitizes the receptor; shares compounds with TAAR1 ag; CHO RD-HGA16 hTAAR1, Fluo-8 calcium, beta-PEA response inhibition; inhibition, % at 3 µM; hit rate 46% among 2,400; AID 651951;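 active means inhibition above the run cutoff, the mean inhibition of all test compounds plus 3 SD, cut at about 49% in these data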;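 further: beta-PEA stimulus applied at its EC80; loss of beta-PEA calcium signal after compound pretreatment read as receptor desensitization; 0% = DMSO with beta-PEA at EC80 and 100% = DMSO alone without agonist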
Ga16 antag count – counter-screen for TAAR1 agonists: nonselective Ga16 antagonists. shares compounds with TAAR1 ag. CHO-Ga16 ATP-induced calcium, Fluo-8 fluorescence. inhibition, % at 3 µM. hit rate 39% among 2,400;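 active means inhibition above the plate's mean compound inhibition plus 3 SD, computed per plate, cut at about 22% in these data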;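 further: 0% = EC80 ATP with DMSO and 100% = DMSO wells without ATP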
* hit, by the source's call; nt = no result shown.

SMILES	OXTR potentiate	OXTR ag	TAAR1 antagonist	TAAR1 ag	V1aR counter	TAAR1 ag conf	Ga16 ag counter	TAAR1 desensitize	Ga16 antag count
Cc1cc(C)cc(OCCCCn2cncn2)c1	-1	0	-22	1	0	nt	nt	nt	nt
Cc1ccc(NC(=O)C2(C)CCN2C(=O)Cc2ccccc2)cc1C (stereo unspecified)	nt	nt	-14	1	nt	nt	nt	nt	nt
CCOC(=O)Cn1c(=N)n(CCOc2ccc3ccccc3c2)c2ccccc21	-9	13	11	58*	6	57*	26*	51*	41*
CCCCCCCCN1C(=O)[C@@H](CC(=O)NCCc2ccccc2OC)C[C@@]2(C(=O)OC)C1=C[C@H](C1CCCC1)O[C@@H]2C	nt	nt	28	62*	nt	72*	3	64*	9
COc1ccc(C(=O)NC(=S)NNC(=O)c2c(-c3ccccc3)noc2C)cc1OC	-17	21*	-1	68*	29*	70*	47*	24	11
COc1ccc(/C=N/Nc2nonc2N)cc1	-2	-1	11	2	-1	nt	nt	nt	nt
CCC1CN(C(=O)N2CCC(C(=O)NCCc3ccccc3)CC2)c2ccccc2O1 (stereo unspecified)	-12	7	58*	53*	7	84*	16*	83*	34*
CC(C)Sc1nc2c([nH]1)c(=N)ncn2Cc1ccccc1	-12	-1	15	-1	0	nt	nt	nt	nt
COc1cc(C23CCCN(CCC(C(C)(C)C)C2)C32OCCO2)cc(OC)c1OC (stereo unspecified)	nt	nt	-38	2	nt	nt	nt	nt	nt
CCOC(=O)C1CCCN(C(c2ccccn2)c2c(C)[nH]c3ccccc23)C1 (stereo unspecified)	1	0	71*	67*	0	74*	2	84*	1
COc1ccc(C)cc1NC(=O)CCS(=O)(=O)c1ccc2c(c1)oc(=O)n2C	-2	0	-11	0	0	nt	nt	nt	nt
O=C(O)c1ccc(N/N=C/C2=Cc3ccccc3OC2)cc1	-5	5	8	89*	13	54*	39*	33	17
COc1cccc(-c2csc(N3CCN(C(=O)Nc4ccccc4OC)CC3)n2)c1	-6	-2	11	2	-1	nt	nt	nt	nt
CN=c1scc(-c2cccs2)n1/N=C/c1ccc(O)c(O)c1O	-10	-2	14	45*	0	56*	21*	45	18
COc1ccc(CN(C)C(=O)c2cnc(C)cn2)c(OC)c1OC	0	0	-8	0	0	nt	nt	nt	nt
COc1cccc(OCCCN2CCC(C(O)(c3ccccc3)c3ccccc3)CC2)c1	nt	nt	37	42*	nt	23	13*	13	26*
Cn1c(=O)c(N)c2c3c(c(Br)ccc31)C(=O)c1ccccc1-2	-19	25*	36	84*	28*	7	21*	33	35*
O=C(N[C@@H](Cc1cccnc1)C(=O)N1CCC[C@H]1C(=O)NCCc1ccccc1Cl)c1ccco1	nt	nt	12	30	nt	nt	nt	nt	nt
O=C(c1cc(-c2ccccc2)nc2ccccc12)N1CCCC1	2	2	-16	4	3	nt	nt	nt	nt
NC(Cc1ccc(F)cc1)c1csc(Nc2cc(Oc3ccccc3)ncn2)n1 (stereo unspecified)	nt	nt	44	71*	nt	85*	36*	61*	43*
COc1ccc(C=NCC2COc3ccccc3O2)cc1OC (stereo unspecified)	-1	0	14	67*	1	77*	1	76*	6
CCCCNC(=O)C1CC(c2cccc([N+](=O)[O-])c2)=NO1 (stereo unspecified)	-4	0	13	5	1	nt	nt	nt	nt
CCN1CCc2c(sc(NC(=O)Nc3ccc(Cl)c(Cl)c3)c2C(N)=O)C1	-12	219*	102*	178*	173*	164*	177*	90*	88*
